Measurements pooled from the literature.
Target: Serine/threonine-protein kinase 38 (STK38, Homo sapiens, UniProt Q15208)

Structure (SMILES)	assay	setting	remaining binding [%]
O=C(Nc1c[nH]nc1C(=O)NC1CCNCC1)c1cc(F)cc(F)c1	binding, competition with immobilised ligand	1 µM	97
COc1cnc(Nc2cccc(S(N)(=O)=O)c2)nc1N1CCN(c2ccccc2)C(=O)C1	binding, competition with immobilised ligand	1 µM	84
O=C(c1ccc(Nc2ncc(Cl)c(-c3cc4ccccc4s3)n2)cc1)N1CCC(N2CCCC2)CC1	binding, competition with immobilised ligand	1 µM	78
C[C@H]1CCN(c2nccc(-c3cnn4ncccc34)n2)C1	binding	1 µM	93
O=C(NCc1ncc(C(F)(F)F)cc1Cl)c1ccc2c(c1)C1(CCS(=O)(=O)CC1)[C@H](C1CC1)N2S(=O)(=O)c1ccc(F)cc1	cell-free assay, competition with immobilised ligand	1 µM	92
N[C@@H]1CCN(c2nccc(-c3cnn4ncccc34)n2)C1	binding	1 µM	84
CCN1CCN(Cc2ccc(C(=O)Nc3ccc(C)c(Oc4ccc5c(c4)CC(=O)N5)c3)cc2C(F)(F)F)CC1	binding, competition with immobilised ligand	1 µM	100
CN(C)c1nccc(-c2cnn3ncccc23)n1	binding	1 µM	74
C[C@@]1(Cc2ccc(C#N)cc2)C(=O)N(c2cc(Cl)cc(Cl)c2)c2ncc(C(=O)NC3(c4nc(C5CCC5)no4)CC3)n21	cell-free assay, competition with immobilised ligand	1 µM	100
COc1ccnn2ncc(-c3ccnc(N(C)C)n3)c12	binding	1 µM	100
Cc1c[nH]c2nccc(Oc3c(F)cc(Nc4cc(Cl)nc(N)n4)cc3F)c12	cell-free assay, competition with immobilised ligand	0.1 µM	89
C[C@@H](c1ccc(-n2cnc3c(N)ncnc32)cc1)N1CCc2nn(C)c(Cc3ccccc3)c2C1=O	binding, competition with immobilised ligand	0.1 µM	71
Cc1cc(-n2nc(Cc3cc(F)cc(C(F)(F)F)c3)nc2C)ccc1C(N)=O	cell-free assay, competition with immobilised ligand	1 µM	83
c1cncc(-c2cccc(Nc3nccc(NC4CCCCC4)n3)c2)c1	binding, competition with immobilised ligand	10 µM	89
CN(C)c1ncc(F)c(-c2cnn3ncccc23)n1	binding	1 µM	90
FC(F)(F)Oc1cccc(-c2cnc3ccc(-c4ccncc4)nn23)c1	cell-free assay, competition with immobilised ligand	5 µM	80
O=C(c1ccc(Nc2ncc(Cl)c(-c3ccc(Cl)s3)n2)cc1)N1CCC(N2CCCC2)CC1	binding, competition with immobilised ligand	1 µM	67
Cc1c(NC(=O)c2cc(C(N)=O)nc3cc(F)ccc23)c(C(F)(F)F)nn1Cc1ccc(C(C)(C)C)cc1	cell-free assay, competition with immobilised ligand	1 µM	93
Cc1cnc(Nc2ccc(C(=O)N3CCC(N4CCCC4)CC3)cc2)nc1-c1cc2ccccc2s1	binding, competition with immobilised ligand	1 µM	79
Cc1cnn2ncc(-c3ccnc(N(C)C)n3)c2c1	binding	1 µM	100
COc1ccc2cc(OCC3(C(=O)O)CN(C(=O)c4ccc(F)cc4)C3)ccc2c1	cell-free assay, competition with immobilised ligand	1 µM	98
